Measured values of several laboratories.
Lines come from different studies, so protocols differ. Converted amounts (≈) assume the structure as drawn.

Structure (SMILES) | tested on | test | conditions | endpoint | value
O=c1oc2c(O)c(O)cc3c(=O)oc4c(O)c(O)cc1c4c23 | Streptococcus mutans | microbial killing, broth dilution | – | MBC | 200 µg/mL (≈ 662 µM)
CC1(C)S[C@@H]2[C@H](NC(=O)[C@H](N)c3ccccc3)C(=O)N2[C@H]1C(=O)O | Streptococcus pyogenes | microbial growth | clinical isolate | MIC90 | 0.5 µg/mL (≈ 1.43 µM)
c1ccc(Oc2ccc(Nc3c4c(nc5ccccc35)CCC4)cc2)cc1 | Leishmania infantum | parasite growth, MTT | promastigote | EC50 | 539 nM
NCCCC(=O)Nc1ccccc1/N=c1\cc(-c2ccc3c(c2)OCO3)oc2ccccc12 | HCT-116 | cell growth or viability, CCK-8 | 1 µM | inhibition | 6.97%
COc1ccc(NC(=O)NCc2cn(Cc3ccc(C)cc3)nn2)cc1 | PC-9 | cell growth or viability, CCK-8 | 50 µM, 72 h | viability | 113%
O=C1OC[C@H]2OC(O)[C@H](O)[C@@H](O)[C@@H]2OC(=O)c2cc(O)c(O)c(O)c2-c2c(O)c(O)c3oc(=O)c4c(c(O)c(O)c5oc(=O)c2c3c54)-c2c1cc(O)c(O)c2O (mixture of isomers) | Streptococcus mutans | microbial growth, disc diffusion | 500 µg/disc | inhibition zone | 15 mm
Cc1nc(Nc2ncc(C(=O)Nc3c(C)cccc3Cl)s2)cc(N2CC[C@H](O)C2)n1 | DOHH-2 | cell growth or viability, ATP luminescence | 10 µM, 72 h | inhibition | 86%
Oc1cc(O)c2c(c1)O[C@H](c1cc(O)c(O)c(O)c1)[C@@H](O)C2 | Streptococcus mutans | microbial growth, broth dilution | 24 h | MIC | 100 µg/mL (≈ 327 µM)
C[C@@H]1[C@H](O)[C@@H](C)/C=C/C=C/C=C/C=C/C=C/C=C/C=C/[C@H](O[C@@H]2O[C@H](C)[C@@H](O)[C@H](N)[C@@H]2O)C[C@@H]2O[C@](O)(C[C@@H](O)C[C@@H](O)[C@H](O)CC[C@@H](O)C[C@@H](O)CC(=O)O[C@H]1C)C[C@H](O)[C@H]2C(=O)O | Leishmania infantum | parasite growth, MTT | promastigote | IC50 | 1490 nM
NCCCCC(=O)Nc1ccccc1/N=c1\cc(-c2ccc3c(c2)OCO3)oc2ccccc12 | HCT-116 | cell growth or viability, CCK-8 | 1 µM | inhibition | 3.02%
CC(=O)NC[C@H]1CN(c2ccc(N3CCOCC3)c(F)c2)C(=O)O1 | Streptococcus pyogenes | microbial growth | clinical isolate | MIC90 | 2 µg/mL (≈ 5.93 µM)
C[C@@H]1O[C@@H](OC[C@H]2O[C@@H](Oc3c(-c4ccc(O)c(O)c4)oc4cc(O)cc(O)c4c3=O)[C@H](O)[C@@H](O)[C@@H]2O)[C@H](O)[C@H](O)[C@H]1O | Streptococcus mutans | microbial killing, broth dilution | – | MBC | 400 µg/mL (≈ 655 µM)
COc1ccc2oc(-c3ccc4nc(N)oc4c3)c/c(=N\c3ccccc3NC(=O)CCN)c2c1 | HCT-116 | cell growth or viability, CCK-8 | 1 µM | inhibition | 45.5%
CC[C@H]1OC(=O)[C@H](C)[C@@H](O[C@H]2C[C@@](C)(OC)[C@@H](O)[C@H](C)O2)[C@H](C)[C@@H](O[C@@H]2O[C@H](C)C[C@H](N(C)C)[C@H]2O)[C@](C)(O)C[C@@H](C)/C(=N\OCOCCOC)[C@H](C)[C@@H](O)[C@]1(C)O | Streptococcus pyogenes | microbial growth | clinical isolate | MIC90 | 2 µg/mL (≈ 2.39 µM)
Nc1nc2ccc(-c3c/c(=N\c4ccccc4NC(=O)CCN4CCOCC4)c4ccccc4o3)cc2o1 | HCT-116 | cell growth or viability, CCK-8 | 1 µM | inhibition | -4.11%
C[C@H](Nc1ccc2c(c1)OCCn1cc(N3C(=O)OC[C@H]3C(F)F)nc1-2)C(N)=O | KYSE-510 | cell growth or viability, ATP luminescence | 5 days | EC50 | 87.8 nM
COc1ccc2/c(=N/c3ccccc3NC(=O)CN)cc(-c3ccc4c(c3)OCCO4)oc2c1 | HCT-116 | cell growth or viability, CCK-8 | 1 µM | inhibition | 11.4%
O=C1O[C@H]2[C@@H]3OC(=O)c4cc(O)c(O)c(O)c4-c4c(O)c(O)c5oc(=O)c6c(c(O)c(O)c7oc(=O)c4c5c76)-c4c(cc(O)c(O)c4O)C(=O)OC[C@H]3OC(O)[C@@H]2OC(=O)c2cc(O)c(O)c(O)c2-c2c1cc(O)c(O)c2O (mixture of isomers) | Streptococcus mutans | microbial killing, broth dilution | – | MBC | 200 µg/mL
CCOc1ccc(Nc2c3c(nc4ccccc24)CCC3)cc1 | Leishmania infantum | parasite growth, MTT | promastigote | EC50 | 645 nM
